Assay results published in ChEMBL document CHEMBL1135780, “6-Chloro-3-alkylamino-4H-thieno[3,2-e]-1,2,4-thiadiazine 1,1-dioxide derivatives potently and selectively activate ATP sensitive potassium channels of pancreatic beta-cells” (J Med Chem, 2002).

How the values were obtained:
Beta-TC6 [1] = assay: Maximum inhibition of glucose stimulated insulin release from mouse beta-TC6 cells at 10 uM in vitro.; format: functional
Beta-TC6 [2] = assay: Ability to inhibit the release of insulin from the mouse beta-TC6 cell line; format: functional, cell-based
How it was run: (§1)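 βTC6 cells, 5 × 10⁴/well, grown 3 days in DMEM + 10% FCS, 11 mM glucose, 20 mM Hepes. Washed twice in NN buffer with 0.1% BSA, preincubated 60 min, then 3 h with 22 mM glucose, 0.1 mM IBMX and serial compound dilutions. Insulin in supernatant measured by in-house ELISA (guinea pig anti-insulin, rat insulin standard). Reference compound as positive control.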

[3] = Changes in potassium fluxes assessed in the glucose responsive insulin-producing murine cell line beta-TC3; format: functional, cell-based, Mus musculus
How it was run: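 βTC3 membrane potential read as DiBAC4(3) fluorescence at 0.01, 0.1, 1, 10 and 100 µM, four wells each. Signal normalized to each well's initial value and expressed as fractional fluorescence change over 45 min incubation. EC50 from four-parameter nonlinear fit; mean ± SEM of at least three independent experiments.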

Rattus norvegicus [4] = species: Rattus norvegicus; assay: Ability to relax phenylephrine-contracted rat aorta rings; format: functional
Rattus norvegicus [5] = species: Rattus norvegicus; assay: Effective concentration required for relaxation of the rat aorta rings; format: functional
Beta-TC6 [6] = assay: Percentage insulin release in vitro in beta-TC6 cells; format: functional; conditions: Mus musculus; how it was run: as §1
Rattus norvegicus [7] = species: Rattus norvegicus; assay: Maximum change in MAP in rat; format: functional
How it was run: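 Anaesthetized male Sprague–Dawley rats given 3 mg/kg iv bolus (0.3 mg/kg for one compound) in 0.15% NaOH/saline via jugular cannula. Maximal percent change in mean arterial pressure over 5 min after dosing; mean ± SEM, 2–4 animals.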

Rattus norvegicus [8] = species: Rattus norvegicus; assay: Vasodilation effects on Wistar rat mesenteric arteries precontracted with phenylephrine; format: functional
Rattus norvegicus [9] = species: Rattus norvegicus; assay: Inhibition of glucose-stimulated insulin release from Wistar rat islets; format: functional
How it was run: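 Isolated rat islets held overnight in RPMI, 10% FCS, 11 mM glucose, then 10 islets/well overnight in DMEM, 10% FCS, 3 mM glucose. Run like the βTC6 assay (60 min NN buffer preincubation, 3 h with 22 mM glucose and serial dilutions) without IBMX. Insulin by in-house ELISA.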

Rattus norvegicus [10] = species: Rattus norvegicus; assay: Reduction in plasma insulin in 30 min post-injection in rat; format: functional; parameters: concentration or dose not given beside the values
How it was run: (§2)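 Postprandial male Sprague–Dawley rats, 280–320 g, under Hypnorm/Dormicum at 37 °C. 3 mg/kg iv bolus over 20 s via jugular cannula (0.3 mg/kg for one compound), dissolved in 0.15% NaOH and saline. Blood taken every 5–10 min from 15 min pre- to 30 min postinjection. Plasma insulin by ELISA, as % reduction from pre-dose level. 2–4 animals.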

Rattus norvegicus [11] = species: Rattus norvegicus; assay: Maximum reduction in plasma insulin in rat; format: functional; how it was run: as §2
[12] = molecular target: T1, Sulfonylurea receptor 1, Kir6.2 (Homo sapiens, UniProt Q09428+Q14654); assay: Inhibition of [3H]glibenclamide binding to HEK293 cells co-expressing human Sulfonylurea receptor SUR1 and Inward rectifier K+ channel Kir6.2 at high affinity state with 2 mM MgATP; format: cell-based
T1 sequence (Q14654 whole entry): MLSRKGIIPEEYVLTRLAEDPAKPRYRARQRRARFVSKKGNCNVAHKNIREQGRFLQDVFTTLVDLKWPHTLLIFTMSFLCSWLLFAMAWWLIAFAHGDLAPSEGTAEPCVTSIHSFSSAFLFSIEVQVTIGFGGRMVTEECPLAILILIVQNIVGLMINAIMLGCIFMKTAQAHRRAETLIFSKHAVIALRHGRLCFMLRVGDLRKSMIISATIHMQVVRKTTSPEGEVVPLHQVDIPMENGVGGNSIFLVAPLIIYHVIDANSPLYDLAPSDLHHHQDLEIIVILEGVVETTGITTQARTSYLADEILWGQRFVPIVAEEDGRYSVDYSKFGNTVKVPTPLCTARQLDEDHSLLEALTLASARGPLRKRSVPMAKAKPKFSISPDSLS
T1 sequence (Q09428 whole entry): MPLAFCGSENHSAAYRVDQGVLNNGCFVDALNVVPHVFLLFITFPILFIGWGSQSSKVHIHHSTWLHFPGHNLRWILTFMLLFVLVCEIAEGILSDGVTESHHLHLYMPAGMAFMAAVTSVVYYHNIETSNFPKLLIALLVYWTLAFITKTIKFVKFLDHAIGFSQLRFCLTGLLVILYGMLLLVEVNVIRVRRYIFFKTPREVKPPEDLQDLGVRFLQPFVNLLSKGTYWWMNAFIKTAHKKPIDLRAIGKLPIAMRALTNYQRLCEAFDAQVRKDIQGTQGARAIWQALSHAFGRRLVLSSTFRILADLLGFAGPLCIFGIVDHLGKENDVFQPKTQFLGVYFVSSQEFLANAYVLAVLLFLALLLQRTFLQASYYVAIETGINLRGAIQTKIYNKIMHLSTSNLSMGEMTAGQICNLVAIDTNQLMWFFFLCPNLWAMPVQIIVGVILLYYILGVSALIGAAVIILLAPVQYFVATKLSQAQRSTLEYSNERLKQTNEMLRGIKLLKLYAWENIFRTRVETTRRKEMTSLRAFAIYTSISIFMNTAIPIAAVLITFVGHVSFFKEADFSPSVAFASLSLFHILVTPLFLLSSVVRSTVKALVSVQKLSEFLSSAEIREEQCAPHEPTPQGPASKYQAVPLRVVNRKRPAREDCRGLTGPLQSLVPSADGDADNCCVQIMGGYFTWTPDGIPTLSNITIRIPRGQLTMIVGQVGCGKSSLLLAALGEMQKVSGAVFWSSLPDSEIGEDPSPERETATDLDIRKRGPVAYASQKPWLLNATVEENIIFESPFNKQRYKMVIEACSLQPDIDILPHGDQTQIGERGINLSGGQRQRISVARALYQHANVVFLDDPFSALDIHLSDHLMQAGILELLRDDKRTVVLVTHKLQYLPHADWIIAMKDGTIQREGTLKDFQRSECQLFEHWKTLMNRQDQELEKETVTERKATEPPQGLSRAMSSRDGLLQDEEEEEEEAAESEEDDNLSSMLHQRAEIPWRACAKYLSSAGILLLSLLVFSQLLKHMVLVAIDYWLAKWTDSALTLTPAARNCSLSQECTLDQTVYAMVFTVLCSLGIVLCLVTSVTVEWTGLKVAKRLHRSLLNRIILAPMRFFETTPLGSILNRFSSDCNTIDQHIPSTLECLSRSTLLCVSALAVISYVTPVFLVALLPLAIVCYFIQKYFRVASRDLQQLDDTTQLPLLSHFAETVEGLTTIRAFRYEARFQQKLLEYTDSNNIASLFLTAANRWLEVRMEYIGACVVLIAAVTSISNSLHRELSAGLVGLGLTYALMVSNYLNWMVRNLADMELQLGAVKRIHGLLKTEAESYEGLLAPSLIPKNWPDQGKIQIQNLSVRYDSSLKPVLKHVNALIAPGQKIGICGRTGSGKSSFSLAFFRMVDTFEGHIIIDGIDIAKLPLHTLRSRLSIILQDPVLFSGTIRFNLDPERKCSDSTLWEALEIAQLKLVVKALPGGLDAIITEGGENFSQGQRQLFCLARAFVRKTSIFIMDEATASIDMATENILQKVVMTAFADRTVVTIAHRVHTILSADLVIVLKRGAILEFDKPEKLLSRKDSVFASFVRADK

[13] = molecular target: T1, Sulfonylurea receptor 1, Kir6.2; assay: Inhibition of [3H]glibenclamide binding to HEK293 cells co-expressing human Sulfonylurea receptor SUR1 and Inward rectifier K+ channel Kir6.2 at low affinity state with 2 mM MgATP; format: cell-based
[14] = molecular target: T1, Sulfonylurea receptor 1, Kir6.2; assay: Inhibition of [3H]glibenclamide binding to HEK293 cells co-expressing human Sulfonylurea receptor SUR1 and Inward rectifier K+ channel Kir6.2 without ATP; format: cell-based
Rattus norvegicus [15] = species: Rattus norvegicus; assay: Effective concentration required for relaxation of rat aorta rings; format: functional
[16] = LogD for water and octanol distribution coefficient at pH 7.4; format: physicochemical
How it was run: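 Octanol/water distribution measured by potentiometric titration, pH 10.5 to 2.0. Three titrations on one sample, with 1.00 mL then 10.00 mL octanol added before the second and third. Aqueous pKa used in refinement; combined multiset gives LogD at pH 7.4.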

[17] = Partition coefficient (logP); format: physicochemical; conditions: octanol/water
[18] = Compound was evaluated for physiochemical property pKa; format: physicochemical
How it was run: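 Potentiometric titration from pH 2 to 10.5 in 80% MeOH cosolvent. Three titrations on the same sample, with 0.15 M KCl added before the second. psKa values extrapolated to 0% cosolvent by Yasuda–Shedlovsky.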

[19] = Oral bioavailability in rat (Sprague-Dawley); format: ADME, organism-based; conditions: in vivo
How it was run: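 Cassette dosing, two compounds per cassette, in Sprague–Dawley rats of about 180 g, n = 2. iv doses 0.5 or 0.89 mg/kg; oral doses 1.89 or 2.0 mg/kg. Vehicle 0.1 M potassium phosphate pH 8.0, or PEG 300 based. Heart-puncture sampling, one rat per point. Plasma levels by LC/MS/MS; noncompartmental analysis.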

Structure (SMILES) | IC50 (Beta-TC6 [2]) | EC50 [3] | EC50 (Rattus norvegicus [4]) | Emax at 10 µM (Beta-TC6 [1]) | other results
CCCCNC1=NS(=O)(=O)c2sc(Cl)cc2N1 | 1.39 µM | 0.6 µM | 13.4 µM | 66% | EC50 (Rattus norvegicus [5]): 13.4 µM
O=S1(=O)NC(NC2CCCCC2)=Nc2cc(Cl)sc21 | 25.6 µM | 8 µM | 6.8 µM | 40% | –
CCCCCCNC1=NS(=O)(=O)c2sc(Cl)cc2N1 | 7.1 µM | 0.2 µM | 0.15 µM | 67% | EC50 (Rattus norvegicus [15]): 0.15 µM
NC1=NS(=O)(=O)c2sc(Cl)cc2N1 | 21.1 µM | – | 262 µM | 27% | EC50 (Rattus norvegicus [15]): 262 µM
CC(C)CCCC(C)NC1=NS(=O)(=O)c2sc(Cl)cc2N1 (racemic) | 4.89 µM | 2 µM | 25.2 µM | 72% | –
CCCCCC(C)NC1=NS(=O)(=O)c2sc(Cl)cc2N1 (racemic) | 24.9 µM | 0.4 µM | 2 µM | 36% | –
CC1=Nc2ccc(Cl)cc2S(=O)(=O)N1 [DIAZOXIDE] | – | 77.4 µM | – | – | F [19]: 154%; Emax (Beta-TC6 [6]): 23%; Change (Rattus norvegicus [7]): -26%; EC50 (Rattus norvegicus [8]): 20.8 µM; IC50 (Rattus norvegicus [9]): 20.3 µM; Reduction (Rattus norvegicus [10]): 53%; Reduction (Rattus norvegicus [11]): 53%; EC50 (Rattus norvegicus [15]): 12.8 µM

More lines, in order of falling IC50 (Beta-TC6 [2]), values ahead:

IC50 (Beta-TC6 [2]) | EC50 [3] | EC50 (Rattus norvegicus [4]) | Structure (SMILES) | Emax at 10 µM (Beta-TC6 [1]) | other results
0.75 µM | 17 µM | 2 µM | CC(NC1=NS(=O)(=O)c2sc(Cl)cc2N1)C(C)(C)C (racemic) | 56% | –
0.22 µM | 41 µM | 83 µM | CCCC(C)NC1=NS(=O)(=O)c2sc(Cl)cc2N1 (racemic) | 56% | –
0.17 µM | 0.4 µM | 169 µM | CC(C)(C)NC1=NS(=O)(=O)c2sc(Cl)cc2N1 | – | Emax (Beta-TC6 [6]): 77%; Change (Rattus norvegicus [7]): -36%; EC50 (Rattus norvegicus [8]): 60.6 µM; IC50 (Rattus norvegicus [9]): 0.06 µM; Reduction (Rattus norvegicus [10]): 71%; Reduction (Rattus norvegicus [11]): 85%; IC50 [12]: 0.23 µM; IC50 [13]: 393 µM; IC50 [14]: 1350 µM
0.17 µM | – | 34.8 µM | CC(C)C(C)NC1=NS(=O)(=O)c2sc(Cl)cc2N1 (racemic) | 79% | –
0.15 µM | 20 µM | 20.5 µM | CCC(C)CNC1=NS(=O)(=O)c2sc(Cl)cc2N1 (racemic) | 48% | logD [16]: 3.14; logP [17]: 3.17; pKa [18]: 8.29
0.15 µM | 0.6 µM | 119 µM | CC1(NC2=NS(=O)(=O)c3sc(Cl)cc3N2)CC1 [TIFENAZOXIDE] | – | Emax (Beta-TC6 [6]): 69%; Change (Rattus norvegicus [7]): -4%; EC50 (Rattus norvegicus [8]): 14.3 µM; Reduction (Rattus norvegicus [10]): 77%; Reduction (Rattus norvegicus [11]): 85%
0.07 µM | 0.08 µM | 6.2 µM | CC1(NC2=NS(=O)(=O)c3sc(Cl)cc3N2)CCCC1 | 79% | –
0.02 µM | 0.1 µM | 3.3 µM | CCC1(NC2=NS(=O)(=O)c3sc(Cl)cc3N2)CCC1 | 81% | –
